This note sets out measurements from PubChem BioAssay.

A short description of assay [1]: S. cerevisiae growth inhibition in permissive medium (OD615), pilot counter-assay for S. cerevisiae lifespan shortening project, permissive growth control (AID 705;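 active = growth inhibition above 25% in both replicates, a cutoff set 3 SD above the mean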). Particulars: OD615, 24 h, at 10 µM, stronger effect = higher value. In short, it runs like this:
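System – S. cerevisiae with engineered DeaD lifespan system · Buffer or medium – SC raffinose/galactose permissive medium · Schedule – cells pre-grown 4 h, then 24 h compound exposure, 30 °C humidified · Technique – culture turbidity as optical density at 615 nm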

The nature of assay [2]: S. cerevisiae growth inhibition in restrictive medium, OD615, pilot screen, restrictive growth control, yeast lifespan reduction project (AID 706;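 active = growth inhibition above a set limit, 3 SD over mean compound inhibition, in both replicates, cut at about 43% in these data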;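 note: modified DeaD lifespan yeast strain shifted to restrictive glucose medium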). Particulars: OD615, 48 h, at 10 µM, stronger effect = higher value. In short, it runs like this: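 Material: engineered S. cerevisiae DeaD strain / Medium: glucose-based CSMM-D restrictive medium / Compound: single dose of 10 µM compound final, 0.25% DMSO / Timing: 4 h pre-incubation, 48 h exposure at 30 °C / Technique: OD615 absorbance reading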

Assay [3] is described as follows: doxorubicin toxicity protection in MRP-1 cells – H69AR cells, CellTiter-Glo, duplicate, MRP-1 activator project, pilot screen (AID 807;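 active = viability increase at or above a cutoff of the median across tested compounds plus 3 SD, cut at about 8.5% in these data, passing the limit was not always enough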;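 note: compound pretreatment 18-22 h then 72 h combined with doxorubicin; 0% = doxorubicin alone and 100% = vehicle without doxorubicin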). Particulars: H69AR viability with doxorubicin, CellTiter-Glo luminescence; at 10 µM; stronger effect = higher value. Background: In ATP-based viability assays light output follows the ATP content of the culture.
Assay [4] is described as follows: viability of HCT116 without oncogenic beta-catenin – human colon tumor cells, pilot screen (AID 823;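 active = cell viability at or below a set limit in both duplicate runs, the limit being the all-compound median minus 4 SD, cut at about 23% in these data, passing the limit was not always enough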;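 note: 0% = wells killed by 20 µM Hyamine and 100% = untreated DMSO cell wells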). Particulars: HCT116 beta-catenin knockout viability, CellTiter-Glo, 60 h; at 10 µM; stronger effect = lower value.
Assay [5] can be described thus: viability of PTEN-null HCT116 cells – cell-based, HCT116 clonal line, CellTiter-Glo, pilot screen (AID 824;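 active = viability at or below 27.92% in each of two runs, the all-compound median minus 4 SD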;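 note: 0% = 20 µM Hyamine control and 100% = vehicle cell control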). Particulars: HCT116 PTEN-deleted viability, 60 h, at 10 µM, stronger effect = lower value.
Assay [6] can be described thus: RAM pathway blockade in budding yeast – dse1pr::URA3 reporter, 5-FOA selection, pilot screen (AID 869;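 active = inhibition over a set limit, the all-compound mean plus 3 SD, in both replicate runs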;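 note: 0% = DMSO wells with no growth and 100% = 10 µM 1-NA-PP1 with full growth; RAM network block rescues cells from 5-FOA so hits raise OD615 growth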). Particulars: S. cerevisiae dse1pr::URA3 5-FOA growth, OD615, 2 d; at 10 µM; stronger effect = higher value; strain carries analog-sensitive mutant Cbk1 kinase.
The nature of assay [7]: RAM signaling pathway blockade in yeast – S. cerevisiae, Pdr1DBD-CYC8 efflux-inhibited sensitized strain, primary screen (AID 1298).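 Note: 0% = DMSO untreated cells without growth and 100% = 10 µM 1-NA-PP1 full growth; higher means more yeast growth rescued from 5-FOA killing.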 To be noted: S. cerevisiae cbk1-as DSE1-URA3 strain, 5-FOA growth OD615, 2 d; at 50 µM; stronger effect = higher value.

SMILES strings stand for the structures. Unmarked numbers belong to inactive results. Results filed as inconclusive are left out. Active and inactive are the calls of the source.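 Rule for the calls, unless noted: active = RAM network inhibition above 8.4% in each of two replicates, 3 SD over the compound average; inconclusive = above 8.4% inhibition in only one replicate; inactive = 8.4% inhibition or less in each replicate.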

As a reminder, the viability is a read-out of living cells in per cent, often relative to untreated cells. Usually inhibition stands for the relative decrease from the control value, in per cent.

For the compound `Cc1ccc(NC(=O)c2cc(NC(=O)C3CC=CCC3C(=O)O)ccc2N2CCOCC2)cc1` (stereo not given), the growth inhibition in assay [1] was -11.6%; in assay [2], -5.87%. Besides, the viability increase in assay [3] is -3.64%. Moreover, the values for the viability in assay [4] and in assay [5] were 97.3% and 95.1%, respectively. In addition, in assay [6], the inhibition was 1.23%. The RAM network inhibition in assay [7] was 2.82%.

Regarding `CCCNc1nc2c(c(=O)[nH]c(=O)n2C)n1CCc1ccccc1`, the growth inhibition is -3.82% in assay [1] and 0.97% in assay [2]. The viability increase in assay [3] is -1.3%. Further, the viability is 112% in assay [4] and 103% in assay [5]. Also, the inhibition in assay [6] is 1.56%. For the same compound, in assay [7], the RAM network inhibition is 5.88%.

In the case of `CC(C)CCNC(=O)C1C2C=CC3(CN(Cc4ccccc4Cl)C(=O)C13)O2` (stereo not given), the growth inhibition was -8.87% in assay [1] and -13.5% in assay [2]. In addition, the viability increase in assay [3] was -3.35%. The viability is 103% in assay [4] and 98.3% in assay [5]. Besides, in assay [6], the inhibition was 0.82%. Besides, in assay [7], the RAM network inhibition was 8.03%.

For the compound `CCOc1ccc(Oc2nc(NCC(C)C)nc(OC)n2)nn1`, the growth inhibition is -8.33% in assay [1] and 5.96% in assay [2]. Besides, in assay [3], the viability increase is 0.16%. For the same compound, the viability in assay [4] was 94.8%; in assay [5] it was 91.5%. Also, in assay [6], the inhibition is 2.14%. In addition, the RAM network inhibition in assay [7] is -1.03%.

Regarding `COc1ccc2[nH]c(C)c(CCN3C(=O)C4CC=CCC4C3=O)c2c1` (stereo not given), the growth inhibition in assay [1] was -14.4%; in assay [2], -15.3%. The viability increase in assay [3] was 0.77%. Moreover, the viability was 105% in assay [4] and 89.2% in assay [5]. Also, in assay [6], the inhibition is 0.55%. Besides, in assay [7], the RAM network inhibition is 2.77%.

With `COc1ccc(C2N3CC4(C)CN2CC(C)(C3)C4)cc1OC` (stereo not given), the growth inhibition in assay [1] is -3.73%; in assay [2], -17.4%. In addition, the viability increase in assay [3] is -0.73%. Also, the viability was 105% in assay [4] and 101% in assay [5]. Besides, in assay [6], the inhibition was 1.08%. Moreover, the RAM network inhibition in assay [7] was 0.83%.

For the compound `COc1cccc(-c2nc(CS(=O)(=O)CC(=O)NCc3ccccc3)c(C)o2)c1`, the values for the growth inhibition in assay [1] and in assay [2] were 6.62% and 8.33%, respectively. Besides, the viability increase in assay [3] is -0.84%. In addition, the viability was 94.8% in assay [4] and 88.1% in assay [5]. In addition, the inhibition in assay [6] was 1.4%. Further, the RAM network inhibition in assay [7] is 3.28%.

As for `NC(=O)COc1ccc(=O)n(-c2ccccc2)n1`, the growth inhibition is 2.42% in assay [1] and 4.29% in assay [2]. In addition, the viability increase in assay [3] was 0.84%. Moreover, the viability in assay [4] was 107%; in assay [5], 105%. In assay [6], the inhibition was 1.23%. The RAM network inhibition in assay [7] is 1.14%.

Turning to `Cn1c(=O)cc(N2CCc3ccccc32)[nH]c1=O`, the growth inhibition in assay [1] is -11.7%; in assay [2], 2.4%. In addition, in assay [3], the viability increase is 0.37%. Moreover, the viability is 90.8% in assay [4] and 98.1% in assay [5]. Further, in assay [6], the inhibition is 1.23%. Besides, the RAM network inhibition in assay [7] was -1.11%.

Regarding `CCC1(C(=O)O)NC(c2cccc(OC)c2O)C2C(=O)N(c3ccccc3)C(=O)C21` (stereo not given), the figures for the growth inhibition in assay [1] and in assay [2] were -6.47% and 1.83%, respectively. Moreover, the viability increase in assay [3] was -2.33%. For the same compound, the values for the viability in assay [4] and in assay [5] were 102% and 93.8%, respectively. Also, the inhibition in assay [6] is 3.62%. The RAM network inhibition in assay [7] is 1.14%.

In the case of `Cn1c(SCC(=O)Nc2cccc(F)c2)nnc1-c1cccnc1`, the growth inhibition in assay [1] is -4.63%; in assay [2], -4.04%. The viability increase in assay [3] is 0.87%. Moreover, the viability is 105% in assay [4] and 104% in assay [5]. The inhibition in assay [6] is 0.035%. Moreover, the RAM network inhibition in assay [7] was 3.15%.

In the case of `CCC(C)[C@@H](C(=O)Nc1ccc(OC)c(OC)c1)N1Cc2ccccc2C1=O` (stereo not given in full), the growth inhibition in assay [1] is -13.5%; in assay [2], -13.6%. Also, in assay [3], the viability increase is -2.11%. In addition, the viability in assay [4] is 91.8%; in assay [5], 82.8%. Further, in assay [6], the inhibition was 2.65%. In assay [7], the RAM network inhibition was 2.81%.

As for `O=C(Cn1c(=O)n(-c2ccccc2)c(=O)n1CC(=O)N1CCCCC1)N1CCCCC1`, the values for the growth inhibition in assay [1] and in assay [2] were -8.76% and -2.77%, respectively. Moreover, the viability increase in assay [3] was -0.69%. Further, the figures for the viability in assay [4] and in assay [5] were 107% and 96.4%, respectively. Also, in assay [6], the inhibition was 0.495%. For the same compound, the RAM network inhibition in assay [7] was 0.57%.

With `CCCSc1n[nH]c(NC(C)=O)n1`, the growth inhibition in assay [1] is -9.97%; in assay [2], 7.95%. In addition, the viability increase in assay [3] is -0.65%. Further, the viability is 98.6% in assay [4] and 101% in assay [5]. Also, the inhibition in assay [6] is 2.27%. Moreover, in assay [7], the RAM network inhibition is 2.41%.

For the compound `COc1ccc(OC)c(C2CC(=O)N3CN(c4cccc(Cl)c4C)CSC3=C2C#N)c1` (stereo not given), the growth inhibition in assay [1] was 2.17%; in assay [2] it was 13.8%. The viability increase in assay [3] was -5.48%. The viability was 74% in assay [4] and 72.1% in assay [5]. Also, the inhibition in assay [6] is 1.87%. The RAM network inhibition in assay [7] is 2.07%.

`Cc1ccc(SCCNC(=O)C(CO)(CO)CO)cc1`: the values for the growth inhibition in assay [1] and in assay [2] were 2.57% and -1.61%, respectively. Moreover, the viability increase in assay [3] is -0.51%. Moreover, the viability was 101% in assay [4] and 98.7% in assay [5]. Also, in assay [6], the inhibition is 0.935%. In addition, in assay [7], the RAM network inhibition is 0.52%.

In the case of `O=c1cc(-c2c(F)c(F)c(F)c(F)c2F)oc2c(F)c(F)c(F)c(F)c12`, the growth inhibition in assay [1] was -8.86%; in assay [2], -6.48%. In addition, in assay [3], the viability increase is -7%. Further, the viability was 1.3% (active) in assay [4] and 1.25% (active) in assay [5]. Moreover, the inhibition in assay [6] was -0.35%. Further, in assay [7], the RAM network inhibition is -1.25%.

In the case of `Cn1c(Cn2c(=O)sc3ccccc32)nnc1SCC(=O)NCc1ccc2c(c1)OCO2`, the growth inhibition was -5.55% in assay [1] and -2.44% in assay [2]. The viability increase in assay [3] was 0.11%. In addition, the viability was 103% in assay [4] and 101% in assay [5]. Further, in assay [6], the inhibition was 1.07%. Moreover, the RAM network inhibition in assay [7] is 4.41%.

With `Cc1cccc(OCc2nnc(SCC(=O)Nc3ccc(C)c(C)c3)o2)c1`, the figures for the growth inhibition in assay [1] and in assay [2] were -5.54% and 1.43%, respectively. For the same compound, the viability increase in assay [3] was -2.67%. For the same compound, the figures for the viability in assay [4] and in assay [5] were 102% and 94.2%, respectively. Moreover, the inhibition in assay [6] is 4.2%. The RAM network inhibition in assay [7] was 1.73%.

For the compound `CC(C)CC(NC(=O)c1ccco1)C(=O)Nc1ccc2c(c1)OCCO2` (stereo not given), the growth inhibition in assay [1] was 6.21%; in assay [2] it was 1.03%. Further, the viability increase in assay [3] is -1.38%. Further, the figures for the viability in assay [4] and in assay [5] were 104% and 105%, respectively. Moreover, the inhibition in assay [6] was -0.32%. Besides, the RAM network inhibition in assay [7] was 1.72%.

Take `Cc1cc(C)cc(-c2nc(-c3ccncc3)no2)c1`: the results for the growth inhibition in assay [1] and in assay [2] were 0.275% and 15.9%, respectively. Also, the viability increase in assay [3] was 3.69%. Further, the viability was 91.1% in assay [4] and 92% in assay [5]. The inhibition in assay [6] was 1.11%. The RAM network inhibition in assay [7] is 5.99%.

Turning to `COC1CCCCC1NS(=O)(=O)c1ccc(Cl)cc1` (stereo not given), the results for the growth inhibition in assay [1] and in assay [2] were 1.43% and 2.45%, respectively. In assay [3], the viability increase is -1.67%. The viability in assay [4] is 93.3%; in assay [5], 99.6%. The inhibition in assay [6] is -0.11%. In addition, the RAM network inhibition in assay [7] was -1.18%.

Turning to `COc1ccc(C)cc1NC(=O)c1cc2c(CO)cnc(C)c2oc1=N`, the figures for the growth inhibition in assay [1] and in assay [2] were -16.1% and -10.5%, respectively. The viability increase in assay [3] is -0.06%. In addition, the viability in assay [4] was 97.5%; in assay [5], 89.7%. Besides, the inhibition in assay [6] was 1.31%. In assay [7], the RAM network inhibition was 0.63%.

For the compound `Cc1ccccc1NC(=O)C1CC(Cl)=CCC1C(=O)O` (stereo not given), the growth inhibition is -2.29% in assay [1] and -0.385% in assay [2]. For the same compound, the viability increase in assay [3] is -0.5%. For the same compound, the viability in assay [4] was 101%; in assay [5], 96.9%. The inhibition in assay [6] is 1.52%. Also, in assay [7], the RAM network inhibition was 6.8%.

Turning to `O=C(CCc1ccccc1)N1CCN(CCO)CC1`, the growth inhibition in assay [1] is -4.45%; in assay [2] it was 9.8%. Moreover, the viability increase in assay [3] is 0.6%. Also, the viability in assay [4] is 101%; in assay [5], 110%. Further, in assay [6], the inhibition was 0.715%. In addition, in assay [7], the RAM network inhibition was 3.71%.
